Measured values: article PMC12102734 (Protein Science : A Publication of the Protein Society, 2025)
One block for each molecule: values may come before it. mca = not defined here

What was measured:
[1] = system: 20S proteasome β1 subunit (single-step enriched extracts); assay: Proteasome inhibition in three Schistosoma species, β1 substrate mca-VDQMDGW-K; type: biochemical, S. mansoni, S. haematobium, S. japonicum
How it was run: (§1)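 Extracts of S. mansoni, S. haematobium and S. japonicum adults were enriched by 30%/60% ammonium sulfate precipitation. Extracts (S. haematobium 0.625 μg/μL; others 1.25 μg/μL) were preincubated 1 h with 500 nM test compound (one also at 250 nM) or 0.125% DMSO. An equal volume of substrate was then added: 20 μM β1 or β2 mca/K(dnp) substrate, or 40 μM β5 Ac-FNKL-amc. Read at 24°C, triplicate wells.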

[2] = system: 20S proteasome β5 subunit (single-step enriched extracts); assay: Proteasome inhibition in three Schistosoma species, β5 substrate Ac-FNKL-amc; type: biochemical, S. mansoni, S. haematobium, S. japonicum; settings: for reduction of β5 activity, across three Schistosoma species: 250 nM inhibitor; for inhibition of β5 activity, three Schistosoma species: extracts pre-incubated 1 h with 500 nM inhibitor
How it was run: as §1

Sm20S β5 subunit = biological target: T1, Sm20S β5 subunit (Schistosoma mansoni, UniProt A0A5K4F079); assay: Concentration-response assay, purified Sm20S, Suc-LLVY-amc substrate; type: biochemical; settings: 500 nM inhibitor
T1 sequence (A0A5K4F079 63-264): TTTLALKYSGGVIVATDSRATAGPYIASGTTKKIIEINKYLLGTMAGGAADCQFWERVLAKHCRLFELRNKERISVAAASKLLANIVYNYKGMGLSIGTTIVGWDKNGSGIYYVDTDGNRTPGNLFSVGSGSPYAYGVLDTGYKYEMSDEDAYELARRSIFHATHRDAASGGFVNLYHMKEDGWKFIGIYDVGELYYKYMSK
How it was run: (§2)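 Sm20S purified from adult worm homogenate by 30%/60% ammonium sulfate precipitation, gel filtration and DEAE anion exchange. Test compound was 3-fold serially diluted in DMSO, then diluted 250-fold into 20 mM Tris-HCl pH 7.5, 0.02% SDS with 20 nM enzyme. After 15 min preincubation, an equal volume of 20 μM substrate was added: Z-LLE-amc (β1), Boc-LRR-amc (β2) or Suc-LLVY-amc (β5). Read at RT for 2 h every 2 min. Max velocity over eight reads, normalized to 0.1% DMSO control, four-parameter logistic fit.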

Sm20S β2 subunit [3] = biological target: T2, Sm20S β2 subunit (Schistosoma mansoni, UniProt G4VSW3); assay: Concentration-response assay, purified Sm20S, Boc-LRR-amc substrate; type: biochemical; settings: for inhibition at 0.5 µM: 2 h, read-out: reduction of β2 activity (Boc-LRR-amc)
T2 sequence (G4VSW3 39-281): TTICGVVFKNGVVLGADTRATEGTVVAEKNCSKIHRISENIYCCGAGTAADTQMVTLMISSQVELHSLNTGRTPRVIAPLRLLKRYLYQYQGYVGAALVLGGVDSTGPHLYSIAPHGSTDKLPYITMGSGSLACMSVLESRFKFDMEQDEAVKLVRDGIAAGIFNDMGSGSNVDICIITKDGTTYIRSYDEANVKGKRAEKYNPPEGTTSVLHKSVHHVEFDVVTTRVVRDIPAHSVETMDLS
How it was run: as §2

Sm20S β1 subunit [4] = biological target: T3, Sm20S β1 subunit (Schistosoma mansoni, UniProt G4V926); assay: Concentration-response assay, purified Sm20S, Z-LLE-amc substrate; type: biochemical
T3 sequence (G4V926 1-225): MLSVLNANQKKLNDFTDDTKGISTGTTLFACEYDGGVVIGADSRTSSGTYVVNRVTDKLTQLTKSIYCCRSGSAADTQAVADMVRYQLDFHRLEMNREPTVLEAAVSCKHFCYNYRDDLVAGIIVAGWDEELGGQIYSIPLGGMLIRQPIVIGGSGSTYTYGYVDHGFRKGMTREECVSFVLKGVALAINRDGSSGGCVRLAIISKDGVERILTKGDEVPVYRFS
How it was run: as §2

[5] = system: 20S proteasome β2 subunit (single-step enriched extracts); assay: Proteasome inhibition in three Schistosoma species, β2 substrate mca-FnKRR-K; type: biochemical, S. mansoni, S. haematobium, S. japonicum; settings: extracts pre-incubated 1 h with 500 nM inhibitor
How it was run: as §1

Sm20S β1 subunit [6] = biological target: T3, Sm20S β1 subunit; assay: Inhibition of single-step enriched Sm20S, mca-VDQMDGW-K; type: biochemical
How it was run: (§3)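 Single-step enriched Sm20S: S. mansoni extract precipitated with ammonium sulfate (30% then 60% saturation, 60 min each on ice), resuspended in 100 mM Tris-HCl pH 7.5, 100 μM E-64, and concentrated on a 100 kDa filter. Assay buffer contained pepstatin, E-64 and AEBSF. Extract was incubated with test compound 1 h at RT, and cleavage of internally quenched mca/K(dnp) substrates was read at 24°C (ex/em 320/400 nm). Technical triplicates, curve fitting.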

Sm20S β1 subunit [7] = biological target: T3, Sm20S β1 subunit; assay: Inhibition of purified Sm20S, caspase-3 substrate mca-VDQMDGW-K; type: biochemical; settings: 100 nM inhibitor, 10 μM substrate
Sm20S β2 subunit [8] = biological target: T2, Sm20S β2 subunit; assay: Inhibition of single-step enriched Sm20S, mca-FnKRR-K; type: biochemical
How it was run: as §3

Sm20S = type: biochemical, Schistosoma mansoni; settings: purified Sm20S
How it was run: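 Purified Sm20S at 10 nM was given 2-fold serial dilutions of each substrate and fluorescence was read at 24°C. Ex/em was 360/460 nm for amc and 320/400 nm for mca substrates. Ranges were 2–500 μM for the β1 pair and 6.25–500 μM for the β2 pair. Relative activity was normalized to the rate at 500 μM (β1 pair), 500 μM Boc-LRR-amc vs 31.25 μM mca-FnKRR-K(dnp) (β2), and 100 μM (β5 pair). Technical triplicates.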

Molecule: CCCCCC(=O)N[C@@H](Cc1c[nH]c2ccccc12)C(=O)N[C@@H](Cc1c[nH]c2ccccc12)C(=O)N[C@@H](Cc1ccccc1)C(=O)[C@@]1(C)CO1 [CP‐17]
reduction in β1 activity, across three Schistosoma species ([1]; 250 nM inhibitor): little inhibition | reduction of β5 activity, across three Schistosoma species [2]: > 90%

inhibition of β5 activity (Suc-LLVY-amc) (Sm20S β5 subunit): strongly inhibited | inhibition at 0.5 µM (Sm20S β2 subunit [3]): ~40% | inhibition of β1 activity with old substrate Z-LLE-amc (Sm20S β1 subunit [4]; 10 μM inhibitor): fully inhibited | inhibition at 0.5 µM (Sm20S β1 subunit [4]; 2 h, read-out: reduction of β1 activity (Z-LLE-amc)): ~40% | inhibition of β1 activity with new substrate mca-VDQMDGW-K(dnp) (Sm20S β1 subunit [6]; 10 μM inhibitor, single-step enriched Sm20S): only partially inhibitory | inhibition at 5 µM (Sm20S β1 subunit [6]; read-out: inhibition of β1 subunit): 15%
Molecule: CC(C)C[C@H](NC(=O)[C@H](CCc1ccccc1)NC(=O)CN1CCOCC1)C(=O)N[C@@H](Cc1ccccc1)C(=O)N[C@@H](CC(C)C)C(=O)[C@@]1(C)CO1 [CFZ, carfilzomib]
inhibition of β5 activity, three Schistosoma species [2]: inhibited β5 and β2 more than β1 | inhibition of β2 activity, three Schistosoma species [5]: inhibited β5 and β2 more than β1

inhibition of β5 activity (Suc-LLVY-amc) (Sm20S β5 subunit): strongly inhibited | inhibition of β2 activity with old substrate Boc-LRR-amc (Sm20S β2 subunit [3]; 10 μM inhibitor): completely inhibited | inhibition at 0.5 µM (Sm20S β2 subunit [3]): ~35% | inhibition of mca-VDQMD*GW-K(dnp) hydrolysis by Sm20S (Sm20S β1 subunit [7]): inhibited | reduction of β1 activity (Z-LLE-amc) (Sm20S β1 subunit [4]; 500 nM inhibitor, purified Sm20S): strongly inhibited | inhibition of β2 activity with new substrate mca-FnKRR-K(dnp) (Sm20S β2 subunit [8]; 10 μM inhibitor): did not inhibit | reduction of β2 activity (Sm20S β2 subunit [8]; up to 5 μM inhibitor): No reduction
Molecule: CC(C)C[C@H](NC(=O)[C@H](Cc1ccccc1)NC(=O)c1cnccn1)B(O)O [BTZ, bortezomib]
inhibition of β1 activity, three Schistosoma species ([1]; extracts pre-incubated 1 h with 500 nM inhibitor): preferentially inhibited | inhibition of β5 activity, three Schistosoma species [2]: preferentially inhibited

Molecule: mca‐VDQMDGW‐K(dnp)‐NH2 (mca-VDQMDGW-{K(dnp)-NH2}; reading uncertain; also: printed as mca‐VDQMDGW‐K(dnp)‐NH2)
cleavage efficiency relative to LLE-amc (Sm20S; between 16 and 250 μM substrate, β1): ~ 2 fold

Molecule: C[C@@]12OC(=O)[C@]1([C@@H](O)[C@@H]1C=CCCC1)NC(=O)[C@@H]2CCCl [MZB, marizomib]
reduction of β5 activity, across three Schistosoma species [2]: complete inactivation

Molecule: Boc‐LRR‐amc
cleavage by Sm20S over substrate concentration range (Sm20S; 6.25-500 μM substrate, β2): steadily increased across the entire concentration range

Molecule: Ac‐FNKL‐amc
cleavage rate relative to Suc-LLVY-amc (Sm20S; both substrates at 25 μM, β5): ~ 4 fold | substrate concentration at which cleavage is maximal (Sm20S; β5 substrate): 25 µM
